This is a sample that favours compounds with a hit; in the whole collection about 2% have one here.
PTPN22 inh 2: inhibitors of human LYP (PTPN22) phosphatase. recombinant LYP catalytic domain, DiFMUP fluorescence. inhibition, % at 2 µM. 0.21% of 96,000 active;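 active means inhibition at 2 µM at or above a set limit, the screen mean plus 3 SD, cut at about 24% in these data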;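 further: 0% = DMSO with enzyme and 100% = enzyme fully blocked by orthovanadate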
Target sequence (Q9Y2R2 whole entry, looked up, the tested form may be a part): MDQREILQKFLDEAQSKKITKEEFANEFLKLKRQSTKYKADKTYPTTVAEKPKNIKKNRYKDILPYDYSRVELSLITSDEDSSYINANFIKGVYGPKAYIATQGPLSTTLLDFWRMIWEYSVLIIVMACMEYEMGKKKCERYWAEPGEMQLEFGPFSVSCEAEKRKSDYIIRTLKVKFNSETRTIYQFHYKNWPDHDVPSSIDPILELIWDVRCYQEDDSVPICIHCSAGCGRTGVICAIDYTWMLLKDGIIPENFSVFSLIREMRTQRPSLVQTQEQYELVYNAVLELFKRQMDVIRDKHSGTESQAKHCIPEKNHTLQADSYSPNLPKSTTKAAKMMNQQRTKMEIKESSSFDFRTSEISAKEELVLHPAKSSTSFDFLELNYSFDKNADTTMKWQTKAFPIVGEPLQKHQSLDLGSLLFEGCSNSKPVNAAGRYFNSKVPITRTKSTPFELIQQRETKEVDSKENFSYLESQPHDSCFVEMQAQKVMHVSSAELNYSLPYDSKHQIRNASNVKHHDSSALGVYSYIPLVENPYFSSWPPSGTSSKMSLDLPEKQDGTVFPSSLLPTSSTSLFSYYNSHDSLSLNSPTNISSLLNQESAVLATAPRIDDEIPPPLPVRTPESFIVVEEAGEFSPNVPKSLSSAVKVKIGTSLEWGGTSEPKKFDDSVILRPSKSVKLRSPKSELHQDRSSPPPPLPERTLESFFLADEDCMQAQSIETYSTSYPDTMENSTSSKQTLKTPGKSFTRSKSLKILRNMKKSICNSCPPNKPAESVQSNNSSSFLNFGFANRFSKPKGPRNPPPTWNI
EphB4 antag: antagonists of human EphB4-ephrin-B2 interaction | P54760 | 0.15% of 97,000 active | inhibition, % at 7 µM | EphB4 LBD / TNYL-RAW-Alexa532 peptide, fluorescence polarization;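 active means inhibition above the screen-wide mean inhibition plus 3 SD, cut at about 15% in these data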;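 further: 0% = DMSO wells and 100% = excess unlabeled TNYL-RAW peptide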
PLK1 PBD inh: inhibitors of human Plk1 polo box domain binding. Plk1 PBD phosphopeptide binding, fluorescence polarization. P53350. inhibition, %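 (tested at about 20 µM)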. 0.13% of 97,000 active; in the data active means inhibition above about 34%, passing the limit was not always enough
HIV Rev-RRE inh: inhibitors of HIV-1 Rev-RRE RNA interaction | inhibition, % at 8 µM | 0.79% of 97,000 active | Rev peptide-RRE RNA binding, FRET | P05866;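 active means inhibition above the screen-wide mean plus 3 SD, cut at about 35% in these data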;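 further: 0% = median DMSO wells and 100% = median Neomycin B control wells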
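Test system: Cy5-tagged RRE RNA duplex with fluorescein-tagged Rev peptide | Read-out: % inhibition of FRET ratio versus controls | Probe or stimulus: Labelled Rev peptide | Incubation: 5 min RNA-compound premix plus 15 min binding step, 25 °C | Technique: FRET fluorescence readout | Benchmarks: DMSO low control, neomycin B high control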
PLK1 inh: blocks human PLK1 kinase activity; recombinant PLK1 kinase, TR-FRET peptide phosphorylation; 0.53% of 97,000 active; inhibition, % at 10 µM; P53350;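 active means inhibition of 50% or more in the single-concentration screen; inactive means inhibition below 50%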;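 further: 0% = DMSO max control and 100% = H-89 dihydrochloride min control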
PTPN22 act: LYP (human) phosphatase activation. activation, % at 2 µM. 0.11% of 96,000 active. AID 697. recombinant LYP, DiFMUP fluorescence; 0 = plate median, 100 = signal doubled;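 active means activation at 2 µM above a set limit, the mean plus 5 SD, cut at about 37% in these data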
* marks the source's active call; other numbers are inactive results; x = no result shown; [ ] = dose if it differs, or a comment.

SMILES	PTPN22 inh 2	EphB4 antag	PLK1 PBD inh	HIV Rev-RRE inh	PLK1 inh	PTPN22 act
Cc1nc2ccccc2c(=O)n1NC(=O)Cc1ccccc1	2	-1	-7	8	-12	-2
C1=C(c2ccc(-c3ccccc3)cc2)Nc2ncnn2C1c1ccco1 (stereo not given)	-13	3	-42	118*[fluorescence artefact?]	2	9
Cc1ccc(NC(=O)c2ccccc2N(C)S(C)(=O)=O)cc1C	14	2	-12	6	-4	-11
CCOC(=O)NC(=O)CSc1nc(C)cc(C(F)(F)F)c1C#N	-1	-6	-1	42*	-6	1
CC(=O)Nc1ccc(S(=O)(=O)NC(=O)C23CC4CC(CC(C4)C2)C3)cc1	2	7	-9	1	-19	-3
COC(=O)c1ccc2c(c1)C(C)(C)C(/C=C/c1ccc(OC)c(OC)c1OC)=[N+]2C	3	-5	-2	31	-15	-1
CN1Cc2sc(N)c(C#N)c2CC1(C)C	14	-3	-34	77*	-7	-15
O=C(CCN1CCc2ccccc2CC1)c1ccc2c(c1)OCCO2	6	-3	-8	2	-18	-6
COCCNC(=O)CS(=O)(=O)Cc1nc(-c2ccc(C)cc2)oc1C	x	0	16	6	67*	x
O=C(CSc1nccn1-c1ncc(C(F)(F)F)cc1Cl)c1ccc(Cl)cc1	-5	5	12	12	-14	8
O=C(CSc1nnc(-c2ccccc2)o1)N1CCc2ccccc2C1	-2	-8	-6	12	-2	4
CN1CCc2nc(SCC(=O)Nc3cccc(F)c3)c(C#N)c(-c3cccs3)c2C1	2	-3	-50	56*	-6	2
CC(=Nc1cccc(O)c1)c1sc2ccccc2c1O	-5	-3	-121	48*	-8	6
CCOC(=O)N1CCC(Nc2c(OCC)c(=O)c2=O)CC1	x	-6	-1	3	69*	x
Cc1cc(/C=C2\SC(N)=NC2=O)c(C)n1-c1ccccc1	12	0	5	14	0	-10
COc1ccc(CNC(=O)C(C#N)c2nc3ccccc3nc2N2CCN(C)CC2)cc1 (stereo not given)	-2	-3	10	1	1	1
COc1cccc(NC(=O)N2CCC(C(N)=O)(N3CCCCC3)CC2)c1	-4	6	-4	5	66*	3
N#Cc1nc(-c2ccc(OCc3ccc(Cl)cc3)cc2)oc1NCCCn1ccnc1	26*	-5	6	7	-39	-27
Cc1ccc(CN2CCNC(=O)C2CC(=O)O)cc1 (stereo not given)	x	-4	-15	4	61*	x
CC(C)c1ccc(N2C(=O)CC(Sc3nc4ccccc4o3)C2=O)cc1 (stereo not given)	24*	1	-18	6	-7	-22
Cc1ccc(-c2nc(CS(=O)(=O)CC(=O)NCCCN3CCN(C)CC3)c(C)o2)cc1	8	4	-10	0	28	-9
Cc1ccc2nc3sc(C(=O)N4CCCc5ccccc54)c(N)c3cc2c1	-14	0	-57	49*	-4	11
CCOc1ccc(C)cc1S(=O)(=O)Nc1ccc(Cl)cn1	6	0	-12	16	0	-5
C=CCn1c(SCC(=O)Nc2nc(C)cs2)nnc1C(CO)NC(=O)c1ccccc1 (stereo not given)	3	-3	10	7	-11	-4
Cc1cc(C)c2cc3c(N)c(C(=O)N4CCc5ccccc5C4)sc3nc2c1	14	3	-7	72*	-9	-12
O=c1c2ccccc2nc2n1C(CSCc1ccc(Cl)cc1Cl)CS2 (stereo not given)	-6	-2	5	2	-12	6
CCOc1ccc(NC(=O)c2ccccc2OCC(=O)c2ccccc2)cc1	9	3	12	4	-6	-9
COc1ccc2nc(N3CCCC3)c(C#N)cc2c1	-2	7	-32	47*	-19	2
Cc1cc(C)nc(N/N=C/C(Cl)=C/c2ccccc2)n1	6	5	2	2	-11	-4
C=CCOc1cccc(C2C(C(=O)c3ccc(C)o3)=C(O)C(=O)N2Cc2ccncc2)c1 (stereo not given)	11	-3	-31	3	-7	-13
